Calls of active or inactive are those of the source. The rule behind the calls is not given here.
What was measured:
[1] = Antioxidant activity assessed as H2O2 scavenging by measuring remaining dithiothreitol level at 0.1 equivalent after 3 mins by 1H NMR spectroscopy relative to control; type: functional
How it was run: (§1)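 Dithiothreitol oxidation by 30% H2O2 (3.0 eq) in CD3OD, catalysed by Se compound at 0.1 equiv. 1H NMR spectra taken right after H2O2 addition and then at set intervals. Remaining substrate derived from changes in signal integration.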

[2] = Antioxidant activity assessed as H2O2 scavenging by measuring remaining dithiothreitol level at 0.1 equivalent after 5 mins by 1H NMR spectroscopy relative to control; type: functional; how it was run: as §1
[3] = Antioxidant activity assessed as H2O2 scavenging by measuring remaining dithiothreitol level after 15 mins at 0.1 equivalent by 1H NMR spectroscopy relative to control; type: functional; how it was run: as §1
[4] = Antioxidant activity assessed as H2O2 scavenging by measuring remaining dithiothreitol level at 0.1 equivalent after 30 mins by 1H NMR spectroscopy relative to control; type: functional; how it was run: as §1
[5] = Antioxidant activity assessed as H2O2 scavenging by measuring remaining dithiothreitol level at 0.1 equivalent after 60 mins by 1H NMR spectroscopy relative to control; type: functional; how it was run: as §1
[6] = Cytotoxicity against human MCF7 cells assessed as reduction in cell viability measured after 24 hrs by MTT assay; type: functional, cell-based; conditions: MCF7, 24 h
How it was run: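 MCF-7 cells grown in MEM with glutamine, non-essential amino acids, gentamycin and 10% heat-inactivated FBS at 37°C, 5% CO2. Seeded at 10^4 cells/well and left 24 h. Compounds at various concentrations or 0.1% DMSO vehicle for 24 h. MTT added for 2 h at 37°C. Formazan read at 540 nm against untreated control. Run in triplicate, IC50 reported.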

[7] = Cytotoxicity against human DU145 cells assessed as reduction in cell viability measured after 24 hrs by SRB assay; type: functional, cell-based; conditions: DU-145, 24 h
How it was run: (§2)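 DU-145 cells grown in MEM with 10% FBS, glutamine and pyruvate. PNT1A cells grown in RPMI 1640 with serum. Both seeded at 6.0 x 10^3 cells/well for 24 h, then treated 24 h with graded concentrations up to 40. Triplicate, IC50 calculated.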

[8] = Cytotoxicity against human PNT1A cells assessed as reduction in cell viability measured after 24 hrs by SRB assay; type: toxicity, cell-based; how it was run: as §2
DU-145 = experiment: Inhibition of Akt-phosphorylation in human DU145 cells at 40 uM measured after 0.5 to 2 hrs by Western blot analysis; type: cell-based
How it was run: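 Cells treated with 40 μM compound for different times. Floating and attached cells lysed in Tris-HCl pH 7.5/NaCl/Triton X-100/SDS for 40 min on ice. Lysates run on 10–12% SDS-PAGE and blotted to PVDF. Primary antibody applied 1 h at room temperature, detection by ECL. p-Akt quantified by densitometry and normalised to β-actin.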

[9] = Antiproliferative activity against human A549 cells; type: functional, cell-based

Row | Compound | Activity [1] [%] | Activity [2] [%] | Activity [3] [%] | Activity [4] [%] | Activity [5] [%] | IC50 [6] [µM] | IC50 [7] [µM] | IC50 at 24 h [8] [µM] | inhibition (DU-145) | IC50 [9] [µM]
1 | O=c1c2ccccc2[se]n1C1CCCCC1 | 75 | 69 | 62 | 55 | 44 | 7.31 | 5.71 | > 40 | Active | 
2 | C=CCn1[se]c2ccccc2c1=O | 76 | 69 | 58 | 53 | 41 | 25.7 | 10.3 | > 40 |  | 
3 | Cn1[se]c2ccccc2c1=O | 78 | 65 | 35 | 11 | 0 | 32.7 | 30.2 | > 40 |  | 
4 | CCCCNC(=O)c1ccccc1[Se][Se]c1ccccc1C(=O)NCCCC | 93 | 88 | 82 | 77 | 73 | > 500 | > 40 |  |  | 
5 | O=c1c2ccccc2[se]n1-c1ccccc1 | 84 | 75 | 64 | 58 | 52 |  |  |  |  | 
6 | O=C(NC1CCCCC1)c1ccccc1[Se][Se]c1ccccc1C(=O)NC1CCCCC1 | 92 | 85 | 75 | 65 | 54 | 90 | > 40 |  |  | 
7 | CC(C)CCn1[se]c2ccccc2c1=O | 77 | 58 | 42 | 28 | 13 | 29 | 30.4 | > 40 | Active | 
8 | C=CCNC(=O)c1ccccc1[Se][Se]c1ccccc1C(=O)NCC=C | 59 | 36 | 12 | 0 | 0 | 125 | 20.4 |  |  | 
9 | O=C(O)c1ccc(NC(=O)c2ccccc2[Se][Se]c2ccccc2C(=O)Nc2ccc(C(=O)O)cc2)cc1 |  |  |  |  |  |  |  |  |  | 20
10 | CC(C)CCNC(=O)c1ccccc1[Se][Se]c1ccccc1C(=O)NCCC(C)C | 65 | 49 | 38 | 31 | 21 | > 500 | > 40 |  |  | 
11 | CCCCn1[se]c2ccccc2c1=O | 81 | 59 | 41 | 32 | 29 | 13.8 | 20.8 | > 40 |  | 
